In ChEMBL document CHEMBL4342502, “Synthesis and Antichlamydial Activity of Molecules Based on Dysregulators of Cylindrical Proteases” (J Med Chem, 2020):
The source made the active and inactive calls. The calls are words filed in the database; no cut-off is given here.

Columns and labels:
Acinetobacter baumannii = experiment: Antibacterial activity against Acinetobacter baumannii ATCC 19606 assessed as bacterial growth inhibition at 32 ug/ml measured after 16 hrs by broth microdilution method; format: functional, organism-based; conditions: ATCC 19606 = CIP 70.34 = JCM 6841
Chlamydia trachomatis [1] = experiment: (§1) Activation of recombinant Chlamydia trachomatis Serovar LGV-L2 C-terminal 6xhis-tagged ClpP2 expressed in Escherichia coli assessed as induction of casein degradation at 0.1 to 1 uM using FITC-labelled casein as substrate pretreated with enzyme for 30 mins followed by substrate addition and measured every 3 mins for 3 hrs in absence of AAA+ chaperone by fluorescence based tecan-plate reader assay
In short: (§2)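 Recombinant C-terminal His6-tagged ClpP, expressed in a clpAPX-null E. coli strain and purified (mammalian ClpP without mitochondrial signal, codon-optimized). ClpP at 1 or 0.1 μM (E. coli), 1 μM (human, mouse) or 6 μM (chlamydial ClpP1 and ClpP2) preincubated with compound or DMSO, 30 min, 32 °C, in HEPES pH 7.6/KCl/MgCl2/DTT/glycerol buffer. 20 μM FITC-casein then added. Fluorescence (ex 490/em 525 nm) read every 3 min for 3 h. At least three runs on at least two protein preparations.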

Chlamydia trachomatis [2] = experiment: Anti-chlamydial activity against Chlamydia trachomatis Serovar LGV-L2 infected in Hep2 cells assessed as inhibition of chlamydial inclusion at 50 ug/ml treated at 8 hrs post infection and measured at 24 hrs post-infection by immunofluorescence assay; format: functional, organism-based
In short: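 HEp-2 cells infected with C. trachomatis serovar L2. Compounds at 50 μg/mL added 8 hpi; inclusion number and size assessed by immunofluorescence at 24 hpi against untreated cells. Cell morphology and viability checked by phase-contrast microscopy.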

Staphylococcus aureus [3] = experiment: Antibacterial activity against methicillin-resistant Staphylococcus aureus ATCC 43300 assessed as bacterial growth inhibition at 32 ug/ml measured after 16 hrs by broth microdilution method; format: functional, organism-based
[4] = Mutagenicity in Drosophila melanogaster somatic cells assessed as frequency of clone formation in HB crosses at 0.25 to 1 mM by SMART assay; format: ADME; conditions: 1000 µM
In short: (§3)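 Drosophila SMART wing-spot assay, ST and HB crosses. Third-instar larvae (72 ± 4 h) placed on hydrated instant mashed potato medium containing compound at 0.25, 0.5 or 1.0 mM final. Negative control: water with 1% Tween-80 and 3% ethanol. Statistics by Frei and Würgler two-sided U test, P≤0.05.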

Escherichia coli [5] = experiment: Antibacterial activity against Escherichia coli K12 assessed as bacterial death up to 256 ug/ml measured after 16 hrs by broth microdilution method; format: functional, organism-based; conditions: K-12
In short: (§4)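 Broth microdilution in Mueller Hinton broth, triplicate. Direct colony suspension at 1.5 x 10^8 CFU/mL diluted to ~10^5 CFU/mL. Serial dilutions made from DMSO stocks at 1 mg/mL; vancomycin positive control, blank medium negative control. Incubated 16 h at optimum temperature. MIC is the lowest concentration without visible growth at 600 nm; mean of triplicate determinations.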

HeLa 229 = experiment: Cytotoxicity against human HeLa 229 cells assessed as reduction in cell viability at 50 ug/ml after 24 hrs by CCK-8 assay; format: cell-based; conditions: hela 229, 24 h
In short: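 HeLa 229 and HaCaT cells in DMEM with 10% FBS and 1% penicillin/streptomycin, 37 °C, 5% CO2, seeded at 5000 cells/well. Next day treated with 50 μg/mL in triplicate, with matching DMSO controls. After 24 h, CCK-8 added for 2 h; corrected absorbance read at 450 nm.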

[6] = Stability of compound in human liver microsomes at 1 ug/ml measured up to 60 mins in absence of NADPH by LC-MS/MS analysis; format: ADME, Microsome; conditions: 1 h
In short: (§5)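 Human liver microsomes (1.0 mg/mL protein) in 100 mM phosphate pH 7.4 with 10 mM MgCl2 and 2 mM NADPH, preincubated 10 min at 37 °C. Reaction started with compound at 1 μg/mL. Sampled at 0, 5, 15, 20, 30, 45 and 60 min and quenched in methanol with internal standard. Controls: no NADPH (negative), testosterone (positive). Analysed by LC-MS/MS, triplicate.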

Klebsiella pneumoniae = experiment: Antibacterial activity against Klebsiella pneumoniae ATCC 700603 assessed as bacterial growth inhibition at 32 ug/ml measured after 16 hrs by broth microdilution method; format: functional, organism-based
[7] = Half life in human liver microsomes at 1 ug/ml measured up to 60 mins by LC-MS/MS analysis; format: ADME, Microsome; conditions: microsomes, 1 h; in short: as §5
[8] = Mutagenicity in Drosophila melanogaster somatic cells assessed as frequency of clone formation in ST crosses at 0.25 to 1 mM by SMART assay; format: ADME; conditions: 1000 µM; in short: as §3
Pseudomonas aeruginosa = experiment: Antibacterial activity against Pseudomonas aeruginosa ATCC 27853 assessed as bacterial growth inhibition at 32 ug/ml measured after 16 hrs by broth microdilution method; format: functional, organism-based
Staphylococcus aureus [9] = experiment: Antibacterial activity against Staphylococcus aureus JE2 assessed as bacterial growth inhibition at 32 ug/ml measured after 16 hrs by broth microdilution method; format: functional, organism-based; in short: as §4
[10] = as §1, with “human” for “Chlamydia trachomatis Serovar LGV-L2”, “6xHis-tagged ClpP” for “6xhis-tagged ClpP2”; in short: as §2
[11] = Stability of compound in mouse pre-heated plasma at 50 uM incubated up to 120 mins by HPLC-ESI/MS analysis; format: ADME, cell-free; conditions: 2 h
In short: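 Compounds from 2.5 mM DMSO stocks incubated at 50 μM final in mouse plasma diluted to 80% with PBS, preheated, 37 °C, shaking. Sampled at 0, 15, 30, 60, 90 and 120 min and quenched with cold acetonitrile. Centrifuged; supernatant analysed by HPLC-ESI-MS. Peak area reported relative to time zero. Enalapril positive control; triplicate.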

Cryptococcus neoformans = experiment: Antifungal activity against Cryptococcus neoformans var. grubii H99 ATCC […] as fungal growth inhibition at 32 ug/ml measured after 16 hrs by broth microdilution method; format: functional, organism-based; conditions: var. grubii H99 ATCC 208821
Staphylococcus aureus [12] = experiment: Antibacterial activity against Staphylococcus aureus JE2 assessed as bacterial death up to 256 ug/ml measured after 16 hrs by broth microdilution method; format: functional, organism-based; in short: as §4
[13] = Drug metabolism in human liver microsomes assessed as amount of drug modified at 1 ug/ml […] in presence of NADPH by LC-MS/MS analysis; format: ADME, Microsome; conditions: read-out: Drug metabolism
Candida albicans = experiment: Antifungal activity against Candida albicans ATCC 90028 assessed as fungal growth inhibition at 32 ug/ml measured after 16 hrs by broth microdilution method; format: functional, organism-based
[14] = Stability of the compound in simulated gastric fluid at 50 uM and pH 1.2 at 37 degree C measured up to 120 mins by HPLC-ESI/MS analysis; conditions: simulated gi fluid, pH 1.2, 2 h
Chlamydia trachomatis [15] = experiment: as §1, with “ClpP1/ClpP2 dimer” for “ClpP2”; in short: as §2
Escherichia coli [16] = experiment: Antibacterial activity against Escherichia coli ATCC 25922 assessed as bacterial growth inhibition at 32 ug/ml measured after 16 hrs by broth microdilution method; format: functional, organism-based

SMILES	inhibition (Acinetobacter baumannii)	Activity (Chlamydia trachomatis [1])	inhibition (Chlamydia trachomatis [2])	inhibition (Staphylococcus aureus [3])	Activity [4]	Activity (Escherichia coli [5])	Activity (HeLa 229)	Stability [6]	inhibition (Klebsiella pneumoniae)	t1/2 [7] [min]	Activity [8]	inhibition (Pseudomonas aeruginosa)	inhibition (Staphylococcus aureus [9])	Activity [10]	Stability [11]	inhibition (Cryptococcus neoformans)	Activity (Staphylococcus aureus [12])	metabolised at 10 min, 1 ug/ml [13] [%]	inhibition (Candida albicans)	Stability [14]	also measured
CC(C)(C(=O)N1CCN(Cc2ccc(Cl)cc2)CC1)S(=O)(=O)c1ccc(C(F)(F)F)cn1	inactive	inactive	Active	inactive	Non-Toxic	inactive	Non-Toxic	Stable	inactive	< 2	Non-Toxic	inactive	inactive	Not Active	Stable	inactive	inactive	90	inactive	Stable	Activity (Chlamydia trachomatis [15]): inactive; inhibition (Escherichia coli [16]): inactive
CC(C)(C(=O)NCCCc1ccccc1)S(=O)(=O)c1ccc(C(F)(F)F)cc1	inactive	Active	Active	inactive	Non-Toxic	inactive	Toxic	Stable	inactive	6.13	Non-Toxic	inactive	inactive	Active	Stable	inactive	inactive	90	inactive	Stable	Activity (Chlamydia trachomatis [15]): Active; inhibition (Escherichia coli [16]): inactive
